Compound activity from PubChem.
The sample as a whole holds a higher share of hits than the screen did.
GSK3B inh = human GSK3beta kinase inhibitors, primary screen, biochemical, cell-free homogeneous, HTS. Glycogen synthase kinase-3 beta (Homo sapiens), P49841. GST-GSK3beta kinase, ADP-Glo luminescence, 60 min; stronger effect = lower value. activity score (negative = inhibition), % at 10 µM. 0.038% of 300,000 active;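 active = more than half of replicate wells score below -50%, meaning over 50% inhibition versus plate controls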;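 note: 0% = median DMSO wells and -100% = median GW8510 positive control wells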
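test system = GST-tagged human GSK3beta kinase, cell-free | reagent = 25 µM ATP with peptide substrate | dosing = one dose of 10 µM per compound | schedule = 60 min reaction, RT | detection = luminescent ADP-Glo measurement of ADP formed | control set = DMSO neutral wells and GW8510 at 20 µM as positive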
STK33 kinase inh = inhibitors of purified STK33 kinase, primary screen, biochemical, ADP-Glo luminescence, homogeneous, cell-free; Serine/threonine-protein kinase 33 (Homo sapiens), Q9BYT3; 0.073% of 320,000 active; MBP phosphorylation; AID 2661, 2010; inhibition, % at 10 µM;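 active = inhibition at or above 25%, using the most active replicate where run in duplicate; inactive = inhibition below 25%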
Target sequence (Q9BYT3 whole entry, looked up): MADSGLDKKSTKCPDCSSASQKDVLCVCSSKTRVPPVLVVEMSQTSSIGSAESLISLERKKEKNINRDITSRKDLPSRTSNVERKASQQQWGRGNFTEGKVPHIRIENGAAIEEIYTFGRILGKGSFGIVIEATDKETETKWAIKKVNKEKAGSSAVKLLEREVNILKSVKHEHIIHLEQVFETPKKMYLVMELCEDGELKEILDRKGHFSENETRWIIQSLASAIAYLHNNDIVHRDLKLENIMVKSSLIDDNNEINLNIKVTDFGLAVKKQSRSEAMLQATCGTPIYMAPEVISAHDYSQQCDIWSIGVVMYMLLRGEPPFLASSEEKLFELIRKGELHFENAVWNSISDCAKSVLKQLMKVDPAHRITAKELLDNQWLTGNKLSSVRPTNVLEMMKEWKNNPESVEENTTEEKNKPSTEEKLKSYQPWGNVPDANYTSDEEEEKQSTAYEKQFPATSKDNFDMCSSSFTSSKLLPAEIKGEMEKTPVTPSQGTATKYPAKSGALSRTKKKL
CDK5 p35 inh = inhibitors of human CDK5/p35 kinase, primary screen, biochemical, single concentration; Recombinant CDK5/p35, ADP-Glo luminescence, 60 min; inhibition, % at 10 µM; 0.01% of 330,000 active;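 active = highest replicate inhibition of at least 50% and at least 75% of replicates reaching 50%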;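 note: plate controls were DMSO neutral control for no effect and GW8510 at 10 µM for full effect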
DYRK1A inh = rat Dyrk1A kinase inhibitors, primary screen, biochemical, single point, plate reader. Dual specificity tyrosine-phosphorylation-regulated kinase 1A (Rattus norvegicus), Q63470. ADP-Glo luminescence, NFATc1 peptide. inhibition, % at 12.5 µM. 0.43% of 310,000 active. AID 504441, 2011; in the data active = inhibition above about 50%;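 note: plate controls were vehicle with enzyme for no effect and no enzyme for full effect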
GSK3 alpha inh = blockers of GSK3A enzyme activity – biochemical, luminescence, cell-free homogeneous, HTS, primary screen; Glycogen synthase kinase-3 alpha (Homo sapiens), P49840; inhibition, % at 10 µM; 0.1% of 320,000 active; GSK-3 alpha kinase, ADP-Glo luminescence, 60 min;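 active = more than half of replicates show inhibition above 20%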;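 note: GST-tagged GSK-3 alpha with peptide substrate and 25 µM ATP; 0% = DMSO neutral wells and 100% = GW8510 positive control wells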
Dyrk1A artifact = ADP-Glo luciferase interference without Dyrk1A, dose response, artefact control for Dyrk1A inhibitor project, biochemical, luminescence, cherry-pick, set 02; 1,300 tested, under 10 active; AC50, µM (doses to about 12 µM), inactives show at the top dose activity change, negative = inhibition; shares compounds with DYRK1A inh; ADP-Glo luciferase artifact assay, no Dyrk1A;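 active = fitted half-maximal dose AC50 no more than ten times the top valid tested dose, with luminescence dropping as dose rises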
* marks the source's active call; other numbers are inactive results; · = no result given.

SMILES | GSK3B inh | STK33 kinase inh | CDK5 p35 inh | DYRK1A inh | GSK3 alpha inh | Dyrk1A artifact
CCc1ccc(C(=O)Nc2nc(C)cs2)s1 | -4 | 1 | 1 | 8 | 1 | ·
N#CC(C#N)=Cc1cccn1-c1ccc(S(N)(=O)=O)cc1 | -1 | 0 | -1 | 10 | 2 | ·
COc1cccc(/C=N/n2c(C3CCCCC3)n[nH]c2=S)c1O | 0 | 2 | 2 | 53* | 24 | 11%
CC1(C)OC(=O)C(=Cc2ccc(-c3ccc(S(N)(=O)=O)cc3)o2)C(=O)O1 | 0 | -1 | 0 | -1 | -1 | ·
CCC1(c2ccc(F)cc2)NC(=O)N(CC(=O)Nc2ccc(N3CCCCC3)cc2)C1=O (stereo unspecified) | · | -1 | 1 | -6 | -2 | ·
CN1CCN(c2cc3c(c4c2[nH]c2ccccc24)C(=O)CC(C)(C)C3)CC1 | -9 | 4 | 1 | 56* | 8 | 10%
O=C(c1ccccc1)c1ccc2cc(O)ccc2c1 | -7 | 14 | 2 | 64* | 8 | -1%
CN1/C(=N\O)c2cccc3cccc1c23 | -2 | 12 | 0 | 66* | · | 10%
COc1ccc2c(c1)C(=O)N1[C@H]3c4cc(C)ccc4OC[C@@H]3[C@H](c3ccccc3)[C@]1(C)C(=O)N2 | · | 1 | 0 | 55* | -2 | 16%
C=CCN(C(=O)CCC(=O)Nc1cc(C)on1)C(C(=O)NC(C)(C)CC)c1cccc(OC)c1OC (stereo unspecified) | 1 | -1 | 0 | 0 | -2 | ·
CC(C)S(=O)(=O)C1=NSC2=NC(=O)/C(=C\c3ccc(-c4cccc(C(=O)O)c4)o3)C(=N)N21 | · | · | -3 | 65* | · | 11%
O=C(Nc1ccc2cn[nH]c2c1)c1c(Cl)cccc1Cl | -1 | 8 | 4 | 51* | 9 | 10%
NC(=O)CCC(NC(=S)Nc1ccccc1)C(=O)O (stereo unspecified) | -2 | -1 | 0 | -5 | -2 | ·
CCCN1CCN(c2ncnc3scc(C4COc5ccccc5O4)c23)CC1 (stereo unspecified) | -3 | 4 | 1 | 57* | 7 | 9%
Cn1nc(-c2ccccn2)nc2c(=O)n(C)c(=O)nc1-2 | -28 | -1 | 3 | 81* | 9 | 7%
COc1ccc(C(=O)c2sc(Nc3ccccc3F)nc2N)cc1 | -19 | 3 | 25 | 61* | 56* | 8%
CCCCNc1nc(N)nc(-c2cc(Cl)ccc2O)n1 | 1 | 2 | 0 | 5 | 6 | ·
O=C1NC(=O)/C(=C/c2ccc(-c3cc(C(=O)O)ccc3Cl)o2)S1 | 2 | 13 | -2 | 61* | 28 | 10%
COCCCNC1=C(Cl)C(=O)c2ccccc2C1=O | -12 | -14 | 1 | · | 11 | ·
CCCc1cc(=O)oc2cc(C)cc(OC(C)C(=O)NCCCn3ccnc3)c12 (stereo unspecified) | 4 | -1 | -5 | 8 | 3 | ·
CC1=C(CC(=O)NCC(=O)NCC(=O)O)c2cc(F)ccc2/C1=C/c1ccc(S(C)=O)cc1 (stereo unspecified) | 4 | -2 | 2 | -1 | -1 | ·
CC(C)CC[n+]1ccn(-c2nc3ccccc3nc2[N-]S(=O)(=O)c2ccc(Cl)cc2)c1 | -2 | -2 | 1 | 1 | -3 | ·
O=C(c1ccc(-c2ccccc2Cl)o1)N1CCN(S(=O)(=O)c2cccs2)CC1 | -1 | 0 | 1 | 1 | 0 | ·
C=C(C)CSc1[nH]c(=O)cc(C)c1C#N | 2 | 0 | 0 | -1 | -1 | ·
CC(C)N(Cc1ccccc1)C(=S)NC1CCCCC1 | -2 | -1 | -1 | 1 | -3 | ·
SMILES | GSK3B inh | STK33 kinase inh | CDK5 p35 inh | DYRK1A inh | GSK3 alpha inh | Dyrk1A artifact
COc1ccc(C=C2SC(=S)NC2=O)cc1 | · | · | 1 | 76* | · | 5%
CCc1nc(Nc2ccncc2)c2oc3ccccc3c2n1 | 2 | 1 | -1 | 13 | 0 | ·
Cc1[nH][nH]c(=O)c1N=Nc1ccccc1Cl | -10 | 0 | -3 | 55* | 20 | 8%
Nc1nc(NCc2ccc(Cl)cc2)nc(NCCO)c1[N+](=O)[O-] | -1 | -2 | 2 | 40 | 13 | ·
COc1ccc(O)c(-c2cc(-c3cccs3)[nH]n2)c1 | 2 | 2 | 0 | 70* | 1 | 8%
N/C(=N\O)c1ccc(Cl)cc1Cl | -1 | 1 | -1 | · | 2 | ·
CC(=O)c1ccccc1NS(C)(=O)=O | 2 | -1 | 1 | -6 | -1 | ·
Cc1c(Br)c(=O)oc2c(Br)c(O)ccc12 | 1 | -1 | 0 | 77* | 0 | 9%
CC(C)C[C@H]1COCCS(=O)(=O)N1Cc1ccc(Cl)c(Cl)c1 | -2 | -1 | 0 | 51* | 1 | 8%
C(=N\Nc1ncnc2nc[nH]c12)/c1cccs1 | -49 | 5 | 24 | 66* | 43 | -1%
Cc1ccc(-n2ncc3c2CCCC3NC(=O)c2csnn2)cc1C (stereo unspecified) | 1 | -1 | -4 | 6 | 1 | ·
c1ccc2c(-c3ccncc3)c[nH]c2c1 | 1 | 7 | 1 | 76* | 1 | 8%
CCOC(=O)c1nnn(-c2ccc([N+](=O)[O-])cc2[N+](=O)[O-])c1C | 3 | 0 | -1 | 5 | 1 | ·
Cc1cc(C(=O)O)cc(S(=O)(=O)NNC(=O)c2cccs2)c1C | 3 | -2 | -2 | 1 | -3 | ·
Cc1ccc(C(=O)Nc2ccnc(-c3cccnc3)n2)cc1 | -3 | · | 0 | 60* | 2 | 9%
COc1ccc(-c2nn(-c3ccccc3)cc2CO)cc1 | -1 | 1 | 2 | 62* | -1 | 13%
Cc1ccc(S(=O)(=O)N(C)C)cc1NC(=O)CCc1ccccc1 | 1 | -2 | 0 | -1 | -1 | ·
O=C(c1ccc(Cl)c(Cl)c1)N1CCC(=O)N(C(COCc2cccc(C(F)(F)F)c2)Cc2ccccc2)CC1 (stereo unspecified) | 3 | 0 | 0 | 53* | -2 | 6%
Cc1c(O)ccc2c(CN(C)Cc3ccccc3)cc(=O)oc12 | -2 | -1 | -2 | 59* | 5 | 8%
CC(C)(O)[C@H](O)COc1c2ccoc2cc2oc(=O)ccc12 | 1 | 0 | 0 | 48 | 2 | ·
O=C(Nc1cccc(-c2nn[nH]n2)c1)c1csc2c1CCCC2 | 2 | 5 | -4 | 56* | 3 | 7%
COc1cccc(Nc2ncnc3ccccc23)c1 | -7 | 4 | 9 | 73* | 1 | 9%
